{
  "source": "paper PMC12928844",
  "about": "(Nature, 2025)",
  "key": {"K^cPC PDAC tumours": {"test_system": "K^cPC PDAC tumours", "experiment": "Autochthonous K^cPC PDAC mouse model treatment study", "format": "in vivo", "conditions": "2 weeks of treatment, 10 mg kg−1 daily", "in_short": "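C57BL/6;129S1 mixed-background mice of both sexes, with littermates as controls. Control and monotherapy groups went through the same procedure but received vehicle. The survival end point was set by overall health criteria scoring, and health status and weight were checked daily.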"}, "K^c/cP LUAD tumours": {"test_system": "K^c/cP LUAD tumours", "experiment": "K^c/cP LUAD mouse model treatment study", "format": "in vivo", "conditions": "at humane end point; about 100 nodules per mouse at start"}, "[1]": {"test_system": "NSD2 and H3K36me2 levels in cell lines", "experiment": "Western blot after KRASi treatment", "format": "cell-based", "conditions": "100 nM sotorasib, 1 day"}, "K^c/cP LUAD tumour cells": {"test_system": "K^c/cP LUAD tumour cells", "experiment": "scRNA-seq tumour fitness score of K^c/cP tumours", "format": "in vivo, mouse", "conditions": "3 weeks of treatment", "in_short": "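KC/CP lung tumour-bearing mice (mixed C57BL/6;129S1, both sexes, littermate controls) received test compound at 100 mg kg−1 once daily i.p. in 40% (2-hydroxypropyl)-β-cyclodextrin, or vehicle. Tumour cells were filtered through 70 μm strainers, given ACK red-cell lysis, washed and counted for scRNA-seq. Malignant cells were called by inferCNV against normal mouse lung alveolar cells.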"}},
  "data": [
    {"smiles": "C=CC(=O)N1CCN(c2nc(=O)n(-c3c(C)ccnc3C(C)C)c3nc(-c4c(O)cccc4F)c(F)cc23)[C@@H](C)C1", "note": "[KRASi, sotorasib]", "values": [
      {"measurement": "ERK1/2 phosphorylation in PDAC tumour lysates (western)", "setting": "K^cPC PDAC tumours", "value": "blocked ERK1 and ERK2 (ERK1/2) phosphorylation"},
      {"measurement": "individual tumours (nodules) eliminated", "setting": "K^c/cP LUAD tumours", "value": "~75", "unit": "%"},
      {"measurement": "levels of NSD2 or H3K36me2 (western)", "setting": "[1]", "value": "does not impact"},
      {"measurement": "tumour fitness score (scRNA-seq)", "setting": "K^c/cP LUAD tumour cells", "value": "decreased score"}
    ]}
  ]
}
